Results on 19 compounds are retold here after ChEMBL document CHEMBL1147912, “1-(1,3-Benzodioxol-5-ylmethyl)-3-[4-(1H-imidazol-1-yl)phenoxy]-piperidine analogs as potent and selective inhibitors of nitric oxide formation” (Bioorg Med Chem Lett, 2007).

The structures appear in SMILES notation.

For data set [1], the system named is A 172. Briefly: Inhibition of nitric oxide formation in human A172 cells. In kind it is functional, cell-based. The method, boiled down: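 Human A172 cells were stimulated with cytokines to induce NO formation, with compound present. Nitrite/NO produced was read with Griess reagent and IC50 determined.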
In data set [2] the target is Nitric oxide synthase, inducible (Homo sapiens, UniProt P35228). Briefly: Inhibition of tetracycline-induced iNOS expressed in SF9 cells. The method, boiled down: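 SF9 cells transfected with iNOS in a tetracycline-inducible system, expression induced by tetracycline. NOS activity was measured as conversion of radiolabeled arginine to radiolabeled citrulline. IC50 was averaged over at least two separate experiments unless noted otherwise.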

Data set [3] can be described thus: Volume of distribution at steady state in rat at 2 mg/kg, iv. Format: ADME, organism-based. Details: dose 2 mg/kg, route intravenous. The note with it: in vivo, read-out: Vss. The method, boiled down:
(§1)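 Rat, intravenous dose of 2 mg/kg. Readouts were half-life, clearance, steady-state volume of distribution and AUC to infinity.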

Data set [4] is described as follows: Clearance in rat at 2 mg/kg, iv. The note with it: in vivo. Details: dose 2 mg/kg, route intravenous. In kind it is ADME, organism-based. Summed up:
as §1

A short description of data set [5]: Metabolic stability in dog liver microsomes after 3 hrs. Particulars: read-out: Stability. Format: ADME, Canis lupus familiaris, Microsome. Summed up:
(§2)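 Compound incubated with rat, dog or human liver microsomes for 3 h. Stability was reported as percent parent remaining.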
Background: Microsomes from liver hold many membrane-bound enzymes, among them those of drug oxidation.

A short description of data set [6]: AUC (infinity) in rat at 10 mg/kg, po. In kind it is ADME, organism-based. Set-up: time infinity, dose 10 mg/kg, route oral. The note with it: plasma. Summed up: (§3)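 Rat, oral dose of 10 mg/kg. Readouts were Cmax, terminal half-life, AUC to infinity and oral bioavailability (%F).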
Data set [7] in a line: Cmax in rat at 10 mg/kg, po. Format: ADME, organism-based. Details: dose 10 mg/kg, route oral. Particulars: in vivo. Summed up: as §3
Data set [8] is described as follows: Bioavailability in rat at 10 mg/kg, po. In kind it is ADME, organism-based. Particulars: in vivo. Summed up:
as §3

The subject of data set [9] is Rattus norvegicus. Briefly: AUC (infinity) in rat at 2 mg/kg, iv. Format: ADME, organism-based, Plasma. Set-up: time infinity, dose 2 mg/kg, route intravenous. The note with it: in vivo. Summed up: as §1
Data set [10] can be described thus: Metabolic stability in rat liver microsomes after 3 hrs. The note with it: read-out: Stability. Format: ADME, Microsome. Summed up:
as §2

Data set [11] can be described thus: Half life in rat at 2 mg/kg, iv. Particulars: in vivo. Details: dose 2 mg/kg, route intravenous. In kind it is ADME, organism-based. The method, boiled down:
as §1

Data set [12] can be described thus: Metabolic stability in human liver microsomes after 3 hrs. Format: ADME, Microsome. Particulars: read-out: Stability. The method, boiled down:
as §2

The nature of data set [13]: Half life in rat at 10 mg/kg, po. In kind it is ADME, organism-based. Details: dose 10 mg/kg, route oral. The note with it: in vivo. Summed up: as §3

Chain of Nitric oxide synthase, inducible (P35228 whole entry): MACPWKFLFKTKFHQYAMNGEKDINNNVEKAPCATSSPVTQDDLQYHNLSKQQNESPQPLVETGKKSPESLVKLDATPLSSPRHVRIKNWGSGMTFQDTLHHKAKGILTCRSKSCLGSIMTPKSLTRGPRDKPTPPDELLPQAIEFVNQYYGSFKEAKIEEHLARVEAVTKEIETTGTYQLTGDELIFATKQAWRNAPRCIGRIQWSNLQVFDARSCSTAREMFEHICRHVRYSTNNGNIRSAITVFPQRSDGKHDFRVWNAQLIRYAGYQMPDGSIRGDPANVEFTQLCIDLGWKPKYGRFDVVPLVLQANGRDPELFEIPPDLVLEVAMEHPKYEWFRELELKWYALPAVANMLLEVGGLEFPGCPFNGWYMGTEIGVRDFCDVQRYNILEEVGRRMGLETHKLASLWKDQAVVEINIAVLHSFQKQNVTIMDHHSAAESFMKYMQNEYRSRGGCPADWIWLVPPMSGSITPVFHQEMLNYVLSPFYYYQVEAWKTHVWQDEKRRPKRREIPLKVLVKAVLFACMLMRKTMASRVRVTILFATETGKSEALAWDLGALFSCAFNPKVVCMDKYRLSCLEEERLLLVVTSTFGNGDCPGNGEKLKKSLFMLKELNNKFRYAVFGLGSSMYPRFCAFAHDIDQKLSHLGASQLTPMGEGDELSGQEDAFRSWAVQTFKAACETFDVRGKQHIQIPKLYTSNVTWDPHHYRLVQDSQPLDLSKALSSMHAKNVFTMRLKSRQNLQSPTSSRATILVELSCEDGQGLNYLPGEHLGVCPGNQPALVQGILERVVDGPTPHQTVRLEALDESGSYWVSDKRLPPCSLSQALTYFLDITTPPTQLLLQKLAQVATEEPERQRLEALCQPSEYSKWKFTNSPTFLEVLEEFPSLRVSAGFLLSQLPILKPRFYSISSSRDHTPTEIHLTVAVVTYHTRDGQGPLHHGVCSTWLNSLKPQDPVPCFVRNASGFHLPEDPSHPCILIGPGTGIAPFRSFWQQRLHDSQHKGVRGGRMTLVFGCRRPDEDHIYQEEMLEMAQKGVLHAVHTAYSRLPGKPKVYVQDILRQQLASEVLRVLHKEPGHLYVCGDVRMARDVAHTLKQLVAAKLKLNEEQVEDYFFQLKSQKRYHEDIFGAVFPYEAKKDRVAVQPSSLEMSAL

A word on the IC50: it is the concentration needed to halve the response being measured. Read a high IC50 as a need for much substance. In data set [1], `c1cn(-c2ccc(OCCNCc3ccc4c(c3)OCO4)cc2)cn1` displayed an IC50 of 240 nM.

As to `O=C(O)CN(CCOc1ccc(-n2ccnc2)cc1)Cc1ccc2c(c1)OCO2`, in data set [1], the IC50 is > 10000 nM.

In data set [1], `c1cn(-c2ccc(OCCN(Cc3ccc4c(c3)OCO4)Cc3ccc4c(c3)OCO4)cc2)cn1` yielded an IC50 of 1500 nM.

In the case of `O=C(CN(CCOc1ccc(-n2ccnc2)cc1)Cc1ccc2c(c1)OCO2)NCc1ccc2c(c1)OCO2`, in data set [1], the IC50 was 640 nM.

Turning to `c1cn(-c2ccc(OC3CCCN(Cc4ccc5c(c4)OCO5)C3)cc2)cn1` (stereo unspecified), the IC50 was 57 nM in data set [1] and 250 nM in data set [2].

In data set [1], `c1cn(-c2ccc(O[C@@H]3CCCN(Cc4ccc5c(c4)OCO5)C3)cc2)cn1` had an IC50 of 1700 nM.

Broadly, the clearance is a measure of how efficiently the substance is removed, as volume per time. The low end stands for a low capacity for elimination, the high end for a high capacity for elimination. The AUC(0-inf) is the area under the concentration-time curve extrapolated to infinity. A low value points to low exposure. Usually Cmax stands for the peak of the concentration-time curve. A word on the bioavailability: it is the share of a dose that reaches the circulation, judged against a reference dose that is usually intravenous. As usually defined, the AUC is the area under the concentration-time curve, a measure of exposure. In general, half-life refers to the time needed for the level to fall by half in the phase considered. Turning to `c1cn(-c2ccc(O[C@H]3CCCN(Cc4ccc5c(c4)OCO5)C3)cc2)cn1`, the Vd in data set [3] was found to be 21 L/kg. Further, the clearance in [4] was found to be 128 mL/min/kg. Moreover, the remaining at 3 h in data set [5] came out at 89%; in [10], 47%; in [12], 31%. Moreover, in data set [6], the AUC(0-inf) was 2600 ng·h/mL. In addition, the Cmax in data set [7] came out at 800 ng/mL. Further, the IC50 is 9 nM in data set [1] and 72 nM in data set [2]. The compound further gave a bioavailability in data set [8] of 100%. This compound also showed an AUC in data set [9] of 280 ng·h/mL. The half-life in [11] is 2.2 h; in data set [13] it was 2.9 h.

`c1cn(-c2ccc(O[C@H]3CCN(Cc4ccc5c(c4)OCO5)C3)cc2)cn1` showed an IC50 in data set [1] of 1600 nM.

Regarding `c1cn(-c2ccc(NC3CCCN(Cc4ccc5c(c4)OCO5)C3)cc2)cn1` (stereo unspecified), the results for the IC50 in [1] and in [2] were 10 nM and 120 nM, respectively.

In the case of `c1cn(-c2ccc(OC3CCCN(Cc4ccc5c(c4)OCO5)C3)nn2)cn1` (stereo unspecified), the IC50 in data set [1] came out at 52 nM; in [2], 590 nM.

For `c1cn(-c2ccc(OCC3CCCN(Cc4ccc5c(c4)OCO5)C3)cc2)cn1` (stereo unspecified), the IC50 in data set [1] is > 10000 nM.

`c1cn(-c2ccc(OCC3CCCCN3Cc3ccc4c(c3)OCO4)cc2)cn1` (stereo unspecified): the IC50 in [1] is 100 nM; in data set [2], 2200 nM.

Take `CC1CCCCN1CCCNC(=O)CN(CCOc1ccc(-n2ccnc2)cc1)Cc1ccc2c(c1)OCO2` (stereo unspecified): in data set [1], the IC50 was determined as 1600 nM.

In the case of `c1cn(-c2ccc(OC3CCN(Cc4ccc5c(c4)OCO5)C3)cc2)cn1` (stereo unspecified), the IC50 in data set [1] was 4200 nM.

Consider `c1cn(-c2ccc(O[C@@H]3CCN(Cc4ccc5c(c4)OCO5)C3)cc2)cn1`, for which, in data set [1], the IC50 is > 10000 nM.

`c1cn(-c2ccc(OC3CCCCN(Cc4ccc5c(c4)OCO5)C3)cc2)cn1` (stereo unspecified): 78 nM corresponded to half-maximal inhibition in [1] (IC50).

For `c1cn(-c2ccc(OC[C@H]3CCCN3Cc3ccc4c(c3)OCO4)cc2)cn1`, the IC50 in data set [1] came to 250 nM; in data set [2], 1200 nM.

`O=C(CN(CCOc1ccc(-n2ccnc2)cc1)Cc1ccc2c(c1)OCO2)NCc1ccc(C(F)(F)F)cc1`: the IC50 in [1] worked out at 1800 nM.

In turn, `CCOC(=O)CN(CCOc1ccc(-n2ccnc2)cc1)Cc1ccc2c(c1)OCO2` returned an IC50 in data set [1] of 1200 nM.
